Active and inactive are the calls of the source. No cut-off for these calls is given here.
Key:
Rattus norvegicus [1] = test: Antidiabetic activity in diet-induced obese Sprague-Dawley rat assessed as effect on insulin level at 0.3 mg/kg, po administered once daily for 3 weeks measured after 30 mins by OGTT; format: functional, organism-based; set-up: dose 0.3 mg/kg
In short: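 DIO rats (n = 10/group) on high fat diet, dosed po once daily in Klucel suspension for 3 weeks. On day 21 an oral glucose challenge of 2 g/kg was given, and plasma insulin was measured at the 30 min time point.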

Rattus norvegicus [2] = test: Antidiabetic activity in diet-induced obese Sprague-Dawley rat assessed as decrease in glucose excursion at 0.3 mg/kg, po administered once daily for 3 weeks by OGTT; format: functional, organism-based; set-up: dose 0.3 mg/kg
In short: (§1)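 Male Sprague-Dawley DIO rats (n = 10/group), 550–650 g, reverse light/dark cycle, high fat diet from 7 weeks of age; dosed po once daily in Klucel suspension.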

[3] = Permeability across human Caco2 cells; format: ADME, cell-based; settings: Caco-2, read-out: permeability
Rattus norvegicus [4] = test: Antidiabetic activity in diet-induced obese Sprague-Dawley rat assessed as decrease in glucose excursion at 1 mg/kg, po administered once daily for 3 weeks by OGTT; format: functional, organism-based; set-up: dose 1 mg/kg; in short: as §1
[5] = Extrapolated AUC in Beagle dog at 10 mg/kg, po; format: ADME, organism-based, Canis lupus familiaris; set-up: dose 10 mg/kg, route oral; settings: in vivo
In short: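 Plasma extracted by acetonitrile precipitation and quantified by LC-MS/MS (5.0–5000 ng/mL); noncompartmental PK; bioavailability relative to 5 mg/kg iv; mean of n = 3.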

For `O=C(Nc1ccc(C2CCN(C(=O)[C@H]3CC[C@H](C(=O)O)CC3)CC2)cc1)c1nc(-c2ccccc2)oc1C(F)(F)F`, the Activity (Rattus norvegicus [1]) was “inactive”, the Activity (Rattus norvegicus [2]) was “Active” and the Papp [3] was 24.5 ×10⁻⁶ cm/s. For the same molecule, the Activity (Rattus norvegicus [4]) was “Active” and the AUC [5] was 77.9 µM·h.

Source: ChEMBL document CHEMBL1764953, “Discovery of orally active carboxylic acid derivatives of 2-phenyl-5-trifluoromethyloxazole-4-carboxamide as potent diacylglycerol acyltransferase-1 inhibitors for the potential treatment of obesity and diabetes” (J Med Chem, 2011)
